For assay [1], the target named is T1, Prostaglandin G/H synthase 2 (Homo sapiens, UniProt P35354).
T1 sequence (P35354 whole entry): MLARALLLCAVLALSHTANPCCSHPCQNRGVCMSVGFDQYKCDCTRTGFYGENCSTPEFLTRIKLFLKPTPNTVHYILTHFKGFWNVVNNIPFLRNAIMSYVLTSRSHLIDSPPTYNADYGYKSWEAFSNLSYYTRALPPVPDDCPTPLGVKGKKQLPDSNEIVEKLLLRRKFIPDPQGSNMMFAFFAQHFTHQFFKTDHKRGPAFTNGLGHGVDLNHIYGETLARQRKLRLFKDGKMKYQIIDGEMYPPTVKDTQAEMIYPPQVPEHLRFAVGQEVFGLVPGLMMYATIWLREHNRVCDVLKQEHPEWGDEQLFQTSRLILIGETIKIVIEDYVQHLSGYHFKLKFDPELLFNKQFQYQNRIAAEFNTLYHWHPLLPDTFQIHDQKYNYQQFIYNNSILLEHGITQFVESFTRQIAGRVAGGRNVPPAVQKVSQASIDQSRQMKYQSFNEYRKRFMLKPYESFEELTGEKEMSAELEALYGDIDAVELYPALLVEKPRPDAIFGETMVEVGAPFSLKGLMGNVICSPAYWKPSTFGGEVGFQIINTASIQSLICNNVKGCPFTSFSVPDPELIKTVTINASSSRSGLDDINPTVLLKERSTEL
In words: Inhibition of human recombinant COX2 by fluorescence assay.

The nature of assay [2]: Selectivity index, ratio of IC50 for ovine COX1 to IC50 for human recombinant COX2. Put shortly: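 Ovine COX-1 and human recombinant COX-2 tested in parallel with a fluorescent COX inhibitor screening kit. […] The index is the COX-1 IC50 divided by the COX-2 IC50.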
The target of assay [3] is T2, Prostaglandin G/H synthase 1 (Ovis aries, UniProt P05979).
T2 sequence (P05979 whole entry): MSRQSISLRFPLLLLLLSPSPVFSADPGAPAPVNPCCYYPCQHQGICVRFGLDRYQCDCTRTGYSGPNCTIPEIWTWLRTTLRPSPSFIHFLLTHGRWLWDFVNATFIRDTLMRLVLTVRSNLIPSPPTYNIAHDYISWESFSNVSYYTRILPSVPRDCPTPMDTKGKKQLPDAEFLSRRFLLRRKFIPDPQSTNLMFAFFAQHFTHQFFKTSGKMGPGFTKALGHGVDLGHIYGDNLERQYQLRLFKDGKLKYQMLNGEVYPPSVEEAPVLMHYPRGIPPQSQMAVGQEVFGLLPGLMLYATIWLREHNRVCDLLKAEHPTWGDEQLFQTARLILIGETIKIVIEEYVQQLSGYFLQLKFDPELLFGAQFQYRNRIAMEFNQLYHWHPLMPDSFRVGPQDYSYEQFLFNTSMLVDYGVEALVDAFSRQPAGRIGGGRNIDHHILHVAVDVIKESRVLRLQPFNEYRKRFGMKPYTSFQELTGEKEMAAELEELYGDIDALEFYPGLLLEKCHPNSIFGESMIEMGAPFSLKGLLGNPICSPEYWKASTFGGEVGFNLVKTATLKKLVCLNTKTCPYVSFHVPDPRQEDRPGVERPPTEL
In words: Inhibition of ovine COX1 by fluorescence assay. The procedure, abridged:
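Ovine COX-1 tested in vitro with a fluorescent COX-1/COX-2 inhibitor screening kit. Each value is the mean of three determinations, with deviation from the mean under 10%.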

One may read the IC50 as the concentration that inhibits the measured activity by half.

For the compound `Cc1ccc(-c2cn(CCc3ccc(S(N)(=O)=O)cc3)nn2)cc1`, the IC50 in assay [1] was 3.4 µM; in assay [3] it was > 100 µM. In addition, the Ratio IC50 in assay [2] is > 29.

As to `NS(=O)(=O)c1ccc(-n2cc(-c3ccccc3)nn2)cc1`, the IC50 in assay [1] was 1.3 µM; in assay [3] it was > 100 µM. For the same compound, the Ratio IC50 in assay [2] was > 77.

With `COc1ccc(-c2cn(Cc3ccc(S(N)(=O)=O)cc3)nn2)cc1`, the figures for the IC50 in assay [1] and in assay [3] were 13 µM and > 100 µM, respectively. In assay [2], the Ratio IC50 is > 7.7.

On to `Cc1ccc(-c2cn(-c3ccc(S(N)(=O)=O)cc3)nn2)cc1`, for which the results for the 50% inhibitory concentration (IC50) in assay [1] and in assay [3] were 14 µM and 65 µM, respectively. Further, in assay [2], the Ratio IC50 worked out at 4.6.

With `NS(=O)(=O)c1ccc(Cn2cc(-c3ccc(F)cc3)nn2)cc1`, the IC50 in assay [1] was determined as 1.5 µM; in assay [3] it was 20 µM. For the same compound, in assay [2], the Ratio IC50 stood at 13.3.

Consider `NS(=O)(=O)c1ccc(-n2cc(-c3ccc(Cl)cc3)nn2)cc1`, for which the IC50 was determined as 1.3 µM in assay [1] and 21 µM in assay [3]. Also, in assay [2], the Ratio IC50 came out at 16.1.

Regarding `NS(=O)(=O)c1ccc(CCn2cc(-c3ccccc3)nn2)cc1`, the IC50 was 1.1 µM in assay [1] and > 100 µM in assay [3]. In addition, the Ratio IC50 in assay [2] was > 91.

As for `NS(=O)(=O)c1ccc(CCn2cc(-c3ccc(F)cc3)nn2)cc1`, the half-maximal inhibitory concentration (IC50) in assay [1] is 1 µM; in assay [3] it was > 100 µM. Also, the Ratio IC50 in assay [2] is > 100.

For `Cc1ccc(-c2cn(Cc3ccc(S(N)(=O)=O)cc3)nn2)cc1`, the IC50 in assay [1] was 1.2 µM; in assay [3], > 100 µM. Also, the Ratio IC50 in assay [2] was > 83.

With `NS(=O)(=O)c1ccc(CCn2cc(-c3ccc(Cl)cc3)nn2)cc1`, the values for the IC50 in assay [1] and in assay [3] were 0.17 µM and > 100 µM, respectively. Moreover, in assay [2], the Ratio IC50 is > 588.

Consider `NS(=O)(=O)c1ccc(Cn2cc(-c3ccc(Cl)cc3)nn2)cc1`, for which the IC50 in assay [1] was 28 µM; in assay [3], > 100 µM. In assay [2], the Ratio IC50 was > 3.6.

Take `COc1ccc(-c2cn(CCc3ccc(S(N)(=O)=O)cc3)nn2)cc1`: the IC50 in assay [1] is 27 µM; in assay [3], > 100 µM. Moreover, the Ratio IC50 in assay [2] was > 3.7.

Regarding `COc1ccc(-c2cn(-c3ccc(S(N)(=O)=O)cc3)nn2)cc1`, the IC50 is 11 µM in assay [1] and > 100 µM in assay [3]. For the same compound, the Ratio IC50 in assay [2] is > 9.1.

As for `NS(=O)(=O)c1ccc(Cn2cc(-c3ccccc3)nn2)cc1`, the IC50 in assay [1] turned out to be 6.5 µM; in assay [3], 39 µM. The Ratio IC50 in assay [2] worked out at 6.

With `NS(=O)(=O)c1ccc(-n2cc(-c3ccc(F)cc3)nn2)cc1`, the IC50 in assay [1] was 13.5 µM; in assay [3], > 100 µM. Besides, the Ratio IC50 in assay [2] is > 7.4.

The values above are taken from ChEMBL document CHEMBL2396544, “1,4-Diaryl-substituted triazoles as cyclooxygenase-2 inhibitors: Synthesis, biological evaluation and molecular modeling studies” (Bioorg Med Chem, 2013).
